According to ChEMBL document CHEMBL1138301, “N-(2-Amino-phenyl)-4-(heteroarylmethyl)-benzamides as new histone deacetylase inhibitors” (Bioorg Med Chem Lett, 2007):
Active and inactive are the calls of the source. The calls are words filed in the database; no cut-off is given here.

Experiments:
T-24 [1] = assay: Induction of p21WAF1/Cip1 expression in human T24 cells […] after 16 hrs by Western blot analysis relative to MS-275; format: functional, cell-based; details: T-24, 16 h
In short: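 T24 cells exposed to 0, 1, 5 and 25 µM or DMSO alone for 16 h. Whole-cell lysates analysed by Western blot with p21WAF1/Cip1 antibody. Relative effective concentration expressed against MS-275 at 1 µM.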

HCT-116 [2] = assay: Antiproliferative activity against human HCT116 cells by MTT assay; format: functional, cell-based
In short: (§1)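 MTT read-out of cell proliferation/cytotoxicity in human colon cancer HCT116 cells and in normal human mammary epithelial cells (HMEC); IC50 derived.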

[3] = Half life in Sprague-Dawley rat at 2.5 mg/kg, iv; format: ADME, organism-based; set-up: dose 2.5 mg/kg, route intravenous; details: in vivo
In short: (§2)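 Pharmacokinetics with single dosing at 2.5 mg/kg iv or 5.0 mg/kg po. Vehicles were acidified saline or acidified saline/PEG400. Half-life and oral availability were determined.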

[4] = Oral bioavailability in Sprague-Dawley rat at 5.0 mg/kg, po; format: ADME, organism-based; details: in vivo; in short: as §2
HCT-116 [5] = assay: Cell cycle arrest in HCT116 cells by accumulation at G2/M phase; format: functional, cell-based; details: Homo sapiens
DU-145 = assay: Antitumor activity against DU145 xenografted nude mouse assessed as tumor growth inhibition at 80 mg/kg, po after 14 days; format: functional, Homo sapiens; details: DU-145, 336 h
In short: (§3)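 Human tumour xenografts (A549 non-small cell lung, DU145 prostate, HCT116 colon) grown in nude mice, 6 animals per group. Dosing once daily for 14 days, intraperitoneal or oral. Read-out is % tumour growth inhibition versus vehicle-treated control animals.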

HMEC = assay: Antiproliferative activity against human HMEC cells by MTT assay; format: cell-based; in short: as §1
Histone deacetylase 1 = Histone deacetylase 1 (Homo sapiens, UniProt Q13547); assay: Inhibition of human recombinant HDAC1 expressed in insect Sf9 cells
Sequence of Histone deacetylase 1 (Q13547 whole entry): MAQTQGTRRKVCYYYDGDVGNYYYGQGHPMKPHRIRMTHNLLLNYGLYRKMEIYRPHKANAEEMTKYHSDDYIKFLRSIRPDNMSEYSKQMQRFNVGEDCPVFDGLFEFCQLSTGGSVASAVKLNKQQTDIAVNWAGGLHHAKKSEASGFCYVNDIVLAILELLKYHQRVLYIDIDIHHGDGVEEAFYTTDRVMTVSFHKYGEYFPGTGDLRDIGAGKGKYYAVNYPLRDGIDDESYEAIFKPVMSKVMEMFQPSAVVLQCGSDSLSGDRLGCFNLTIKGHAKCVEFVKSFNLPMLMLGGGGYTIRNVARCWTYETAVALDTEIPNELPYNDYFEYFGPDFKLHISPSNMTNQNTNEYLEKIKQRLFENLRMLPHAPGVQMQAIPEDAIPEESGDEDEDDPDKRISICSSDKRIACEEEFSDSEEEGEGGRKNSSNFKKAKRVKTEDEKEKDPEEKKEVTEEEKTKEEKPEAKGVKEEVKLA
In short: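 FLAG-tagged recombinant HDAC1 expressed in Sf9 cells, purified by anti-FLAG affinity resin and size-exclusion chromatography. Substrate BocLys(acetyl)AMC. Deacetylated product detected fluorometrically after trypsin release of AMC (excitation 360 nm). IC50 determined.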

A549 = assay: Antitumor activity against A549 xenografted nude mouse assessed as tumor growth inhibition at 80 mg/kg, po after 14 days; format: functional, Homo sapiens; details: A549, 336 h; in short: as §3
HCT-116 [6] = assay: Antitumor activity against HCT116 xenografted nude mouse assessed as tumor growth inhibition at 40 mg/kg, ip after 14 days; format: functional, Homo sapiens; details: HCT-116, ip, 336 h, route intraperitoneal; in short: as §3
HCT-116 [7] = assay: Apoptosis in human HCT116 cells; format: functional, cell-based
T-24 [8] = assay: Induction of histone H4 acetylation in human T24 cells after 16 hrs by immunoblot relative to MS-275; format: functional, cell-based; details: T-24, 16 h
In short: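 T24 cells exposed to 0, 1, 5 and 25 µM for 16 h, then harvested. Histones acid-extracted, run on SDS–PAGE and immunoblotted with antibodies to H4 and to acetylated H4. Relative effective concentration expressed against MS-275 at 1 µM.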

HCT-116 [9] = assay: Antitumor activity against HCT116 xenografted nude mouse assessed as tumor growth inhibition at 20 mg/kg, ip after 14 days; format: functional, Homo sapiens; details: HCT-116, ip, 336 h, route intraperitoneal; in short: as §3

SMILES	EC50 (T-24 [1]) [µM]	IC50 (HCT-116 [2]) [µM]	half-life [3] [h]	bioavailability [4] [%]	Activity (HCT-116 [5])	inhibition in vivo at 80 mg/kg (DU-145) [%]	IC50 (HMEC) [µM]	IC50 (Histone deacetylase 1) [µM]	inhibition in vivo at 80 mg/kg (A549) [%]	inhibition in vivo at 40 mg/kg (HCT-116 [6]) [%]	Activity (HCT-116 [7])	EC50 (T-24 [8]) [µM]	inhibition in vivo at 20 mg/kg (HCT-116 [9]) [%]
Nc1ccccc1NC(=O)c1ccc(Cn2c(=O)[nH]c3ccsc3c2=O)cc1	1	0.4	1.3	47	Active	67	29	0.06	55	61	Active	1	
Nc1ccccc1NC(=O)c1ccc(Cn2c(=O)oc3ccccc3c2=O)cc1	2	0.3			Active		21	0.1			Active	1	
Nc1ccccc1NC(=O)c1ccc(Cn2nnc3ccccc3c2=O)cc1	1	0.6			Active		17	0.2			Active	1	
Nc1ccccc1NC(=O)c1ccc(CN2C(=O)c3ccccc3C2=O)cc1	3	5			Active		> 50	0.2			Active	5	
COc1ccc(Cn2c(=O)n(Cc3ccc(C(=O)Nc4ccccc4N)cc3)c(=O)c3ccccc32)cc1	3	0.8			Active		> 25	0.1			Active	1	
Nc1ccccc1NC(=O)c1ccc(CN2Cc3ccccc3C2=O)cc1	2	0.5	0.6	34	Active		37	0.1			Active	1	
Nc1ccccc1NC(=O)c1ccc(CC2COc3ccccc3C2)cc1 (configuration not stated)	3	2			Active		23	1			Active	3	
Cn1c(=O)n(Cc2ccc(C(=O)Nc3ccccc3N)cc2)c(=O)c2ccccc21	1	0.7			Active		> 42	0.1			Active	1	
Nc1ccccc1NC(=O)c1ccc(CC2Cc3ccccc3C2=O)cc1 (configuration not stated)	2	0.6			Active		8	0.1			Active	< 1	
CCn1c(=O)n(Cc2ccc(C(=O)Nc3ccccc3N)cc2)c(=O)c2ccccc21	0.6	0.4			Active		25	0.2			Active	1	
Nc1ccccc1NC(=O)c1ccc(Cn2cnc3ccsc3c2=O)cc1	1	0.7	1.4	47	Active	45	> 50	0.2	42		Active	1	
Nc1ccccc1NC(=O)c1ccc(Cc2coc3ccccc3c2=O)cc1	1	0.3			Active		9	0.03			Active	1	
Nc1ccccc1NC(=O)c1ccc(Cn2c(=O)[nH]c3ccccc3c2=O)cc1	2	0.8			Active		18	0.06		59	Active	1	51
CN(C)CCn1c(=O)n(Cc2ccc(C(=O)Nc3ccccc3N)cc2)c(=O)c2ccccc21	1	1	2.1	38	Active		> 25	0.3			Active	1	
Nc1ccccc1NC(=O)c1ccc(Cn2c(=O)c3ccccc3n(CCN3CCOCC3)c2=O)cc1	5	1			Active		> 25	0.4			Active	3	
Nc1ccccc1NC(=O)c1ccc(CC2COc3ccccc3C2=O)cc1 (configuration not stated)	1	0.9			Active		6	0.09			Active	2	
CCn1c(=O)n(Cc2ccc(C(=O)Nc3ccccc3N)cc2)c(=O)c2sccc21	3	0.8	1.2	64	Active		> 50	0.3			Active	1	
Nc1ccccc1NC(=O)c1ccc(Cn2cnc3ccccc3c2=O)cc1	1	0.4			Active		28	0.1			Active	< 1	
Cc1nc2ccccc2c(=O)n1Cc1ccc(C(=O)Nc2ccccc2N)cc1	2	0.6	0.9	16	Active		> 50	0.08			Active	1	
